Results taken from ChEMBL document CHEMBL3286372, “Design, synthesis and structure-activity relationship of novel semi-synthetic flavonoids as antiproliferative agents” (2014).

Legend:
Format in all cases: functional
[1] = Growth inhibition of human LOXIMVI cells at 10 uM after 48 hrs by sulforhodamine B assay relative to control; conditions: LOX IMVI, read-out: GI
Method in brief: (§1)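 NCI-60 primary screen at a single dose of 10 µM with 48 h continuous exposure. Growth or viability read by sulforhodamine B protein staining and expressed as percent growth inhibition versus untreated cells.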

HCT-116 = assay: Growth inhibition of human HCT116 cells at 10 uM after 48 hrs by sulforhodamine B assay relative to control; conditions: HCT-116, 48 h, read-out: GI; method in brief: as §1
PC-3 = assay: Growth inhibition of human PC3 cells at 10 uM after 48 hrs by sulforhodamine B assay relative to control; conditions: PC-3, 48 h, read-out: GI
Method in brief: (§2)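 NCI-60 primary screen at a single 10 µM dose. Continuous 48 h exposure, with growth or viability estimated by sulforhodamine B protein staining. Reported as percent growth inhibition of treated cells relative to untreated growth.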

786-0 = assay: Growth inhibition of human 786-0 cells at 10 uM after 48 hrs by sulforhodamine B assay relative to control; conditions: 786-0, 48 h, read-out: GI; method in brief: as §1
NCI-H460 = assay: Growth inhibition of human NCI-H460 cells at 10 uM after 48 hrs by sulforhodamine B assay relative to control; conditions: NCI-H460, 48 h, read-out: GI; method in brief: as §2
NCI-H23 = assay: Growth inhibition of human NCI-H23 cells at 10 uM after 48 hrs by sulforhodamine B assay relative to control; conditions: NCI-H23, 48 h, read-out: GI; method in brief: as §2
[2] = Growth inhibition of human OVCAR3 cells at 10 uM after 48 hrs by sulforhodamine B assay relative to control; conditions: OVCAR-3, 48 h, read-out: GI; method in brief: as §2
SW-620 = assay: Growth inhibition of human SW620 cells at 10 uM after 48 hrs by sulforhodamine B assay relative to control; conditions: SW-620, 48 h, read-out: GI; method in brief: as §2
HL-60(TB) = assay: Growth inhibition of human HL-60(TB) cells at 10 uM after 48 hrs by sulforhodamine B assay relative to control; conditions: HL-60, 48 h, read-out: GI
Method in brief: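 Single-dose primary screen at 10 µM across the NCI 60 panel, 48 h continuous exposure. Growth estimated by sulforhodamine B protein staining and reported as percentage growth inhibition relative to untreated control.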

MDA-MB-435 = assay: Growth inhibition of human MDA-MB-435 cells at 10 uM after 48 hrs by sulforhodamine B assay relative to control; conditions: MDA-MB-435, 48 h, read-out: GI; method in brief: as §1
MDA-MB-468 = assay: Growth inhibition of human MDA-MB-468 cells at 10 uM after 48 hrs by sulforhodamine B assay relative to control; conditions: MDA-MB-468, 48 h, read-out: GI; method in brief: as §2
NCI-H522 = assay: Growth inhibition of human NCI-H522 cells at 10 uM after 48 hrs by sulforhodamine B assay relative to control; conditions: NCI-H522, 48 h, read-out: GI; method in brief: as §2
TK-10 = assay: Growth inhibition of human TK10 cells at 10 uM after 48 hrs by sulforhodamine B assay relative to control; conditions: TK-10, 48 h, read-out: GI
Method in brief: (§3)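 NCI-60 primary single-dose screen at 10 µM with continuous 48 h exposure. Cell viability/growth read by sulforhodamine B protein staining. Reported as percent growth inhibition relative to untreated cells.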

[3] = Growth inhibition of human UO31 cells at 10 uM after 48 hrs by sulforhodamine B assay relative to control; conditions: UO-31, 48 h, read-out: GI; method in brief: as §3
T47D = assay: Growth inhibition of human T47D cells at 10 uM after 48 hrs by sulforhodamine B assay relative to control; conditions: read-out: GI; method in brief: as §2
[4] = Growth inhibition of human OVCAR8 cells at 10 uM after 48 hrs by sulforhodamine B assay relative to control; conditions: OVCAR-8, 48 h, read-out: GI; method in brief: as §2
[5] = Growth inhibition of human HOP92 cells at 10 uM after 48 hrs by sulforhodamine B assay relative to control; conditions: HOP-92, 48 h, read-out: GI; method in brief: as §1
SK-MEL-2 = assay: Growth inhibition of human SK-MEL-2 cells at 10 uM after 48 hrs by sulforhodamine B assay relative to control; conditions: SK-MEL-2, 48 h, read-out: GI; method in brief: as §2
IGROV-1 = assay: Growth inhibition of human IGROV1 cells at 10 uM after 48 hrs by sulforhodamine B assay relative to control; conditions: IGROV-1, 48 h, read-out: GI; method in brief: as §1
MCF7 = assay: Growth inhibition of human MCF7 cells at 10 uM after 48 hrs by sulforhodamine B assay relative to control; conditions: MCF7, 48 h, read-out: GI; method in brief: as §1
RPMI-8226 = assay: Growth inhibition of human RPMI8226 cells at 10 uM after 48 hrs by sulforhodamine B assay relative to control; conditions: RPMI-8226, 48 h, read-out: GI; method in brief: as §2
[6] = Growth inhibition of human NCI-ADR-RES cells at 10 uM after 48 hrs by sulforhodamine B assay relative to control; conditions: read-out: GI; method in brief: as §2
K562 = assay: Growth inhibition of human K562 cells at 10 uM after 48 hrs by sulforhodamine B assay relative to control; conditions: K562, 48 h, read-out: GI; method in brief: as §1
U-251 = assay: Growth inhibition of human U251 cells at 10 uM after 48 hrs by sulforhodamine B assay relative to control; conditions: U-251, 48 h, read-out: GI; method in brief: as §3
[7] = Growth inhibition of human SF295 cells at 10 uM after 48 hrs by sulforhodamine B assay relative to control; conditions: SF-295, 48 h, read-out: GI; method in brief: as §2
[8] = Growth inhibition of human OVCAR4 cells at 10 uM after 48 hrs by sulforhodamine B assay relative to control; conditions: OVCAR-4, 48 h, read-out: GI; method in brief: as §2
[9] = Growth inhibition of human MOLT4 cells at 10 uM after 48 hrs by sulforhodamine B assay relative to control; conditions: MOLT-4, 48 h, read-out: GI; method in brief: as §2
CAKI-1 = assay: Growth inhibition of human CAKI-1 cells at 10 uM after 48 hrs by sulforhodamine B assay relative to control; conditions: CAKI-1, 48 h, read-out: GI; method in brief: as §1
CCRF-CEM = assay: Growth inhibition of human CCRF-CEM cells at 10 uM after 48 hrs by sulforhodamine B assay relative to control; conditions: read-out: GI; method in brief: as §1
[10] = Growth inhibition of human RXF393 cells at 10 uM after 48 hrs by sulforhodamine B assay relative to control; conditions: RXF 393, 48 h, read-out: GI; method in brief: as §2
SR = assay: Growth inhibition of human SR cells at 10 uM after 48 hrs by sulforhodamine B assay relative to control; conditions: read-out: GI; method in brief: as §2
Malme-3M = assay: Growth inhibition of human MALME-3M cells at 10 uM after 48 hrs by sulforhodamine B assay relative to control; conditions: read-out: GI; method in brief: as §1
HT-29 = assay: Growth inhibition of human HT-29 cells at 10 uM after 48 hrs by sulforhodamine B assay relative to control; conditions: HT-29, 48 h, read-out: GI; method in brief: as §1
[11] = Growth inhibition of human UACC257 cells at 10 uM after 48 hrs by sulforhodamine B assay relative to control; conditions: UACC-257, 48 h, read-out: GI; method in brief: as §3
[12] = Growth inhibition of human SF539 cells at 10 uM after 48 hrs by sulforhodamine B assay relative to control; conditions: SF-539, 48 h, read-out: GI; method in brief: as §2
SK-MEL-5 = assay: Growth inhibition of human SK-MEL-5 cells at 10 uM after 48 hrs by sulforhodamine B assay relative to control; conditions: SK-MEL-5, 48 h, read-out: GI; method in brief: as §2
[13] = Growth inhibition of human HCT15 cells at 10 uM after 48 hrs by sulforhodamine B assay relative to control; conditions: HCT-15, 48 h, read-out: GI; method in brief: as §1
[14] = Growth inhibition of human BT549 cells at 10 uM after 48 hrs by sulforhodamine B assay relative to control; conditions: BT-549, 48 h, read-out: GI; method in brief: as §1

| Structure (SMILES) | inhibition of growth at 10 µM [1] [%] | inhibition of growth at 10 µM (HCT-116) [%] | inhibition of growth at 10 µM (PC-3) [%] | inhibition of growth at 10 µM [2] [%] | inhibition of growth at 10 µM (SW-620) [%] | inhibition of growth at 10 µM (HL-60(TB)) [%] | inhibition of growth at 10 µM (MDA-MB-435) [%] | inhibition of growth at 10 µM (MDA-MB-468) [%] | inhibition of growth at 10 µM (NCI-H522) [%] | inhibition of growth at 10 µM (T47D) [%] | inhibition of growth at 10 µM (SK-MEL-2) [%] | inhibition of growth at 10 µM (MCF7) [%] | inhibition of growth at 10 µM (RPMI-8226) [%] | inhibition of growth at 10 µM [6] [%] | inhibition of growth at 10 µM (U-251) [%] | inhibition of growth at 10 µM [7] [%] | inhibition of growth at 10 µM [9] [%] | inhibition of growth at 10 µM (CAKI-1) [%] | inhibition of growth at 10 µM (CCRF-CEM) [%] | inhibition of growth at 10 µM (SR) [%] | other results |
| --- | --- | --- | --- | --- | --- | --- | --- | --- | --- | --- | --- | --- | --- | --- | --- | --- | --- | --- | --- | --- | --- |
| C=CCOc1cc2oc(-c3ccc(Cl)cc3)cc(=O)c2c(OC)c1C=O | 99 | 89 | 76 | 81 | 69 | 75 | 73 | 91 | 93 | 72 | 75 | 85 | 96 | 78 | 68 | – | – | – | – | – | inhibition of growth at 10 µM (786-0): 65%; inhibition of growth at 10 µM (NCI-H460): 61%; inhibition of growth at 10 µM (NCI-H23): 61%; inhibition of growth at 10 µM (TK-10): 73%; inhibition of growth at 10 µM [3]: 74%; inhibition of growth at 10 µM [4]: 66%; inhibition of growth at 10 µM [5]: 97%; inhibition of growth at 10 µM (IGROV-1): 62%; inhibition of growth at 10 µM (K562): 76% |
| COc1ccc(-c2cc(=O)c3c(OC)c4ccoc4cc3o2)cc1 | – | – | – | – | – | – | – | – | – | – | – | – | – | – | 62 | 60 | – | – | – | – | inhibition of growth at 10 µM [3]: 62% |
| COc1c2ccoc2c(Br)c2oc(-c3ccc(Cl)cc3)cc(=O)c12 | – | – | – | – | – | – | – | – | – | – | – | – | – | – | – | – | – | – | – | – | inhibition of growth at 10 µM [8]: 72% |
| COc1c2c(c(Br)c3occc13)O/C(=C\c1ccc(Cl)cc1)C2=O | 65 | 83 | 69 | 67 | 63 | 74 | 82 | 80 | 64 | 60 | 84 | 79 | 91 | 61 | 62 | 67 | 85 | 80 | 79 | 82 | inhibition of growth at 10 µM [10]: 78%; inhibition of growth at 10 µM (Malme-3M): 65%; inhibition of growth at 10 µM (HT-29): 63%; inhibition of growth at 10 µM [11]: 61% |
| COc1c(C(=O)/C=C/c2ccc(Cl)cc2)c(O)cc2occc12 | – | – | – | – | – | – | – | – | – | 67 | – | 64 | 66 | – | – | – | – | – | 60 | 63 | – |
| COc1ccc(/C=C2\Oc3c(c(OC)c4ccoc4c3Br)C2=O)cc1 | – | 62 | – | – | – | – | – | – | – | – | – | 60 | 71 | – | – | – | 67 | 61 | – | 60 | inhibition of growth at 10 µM [12]: 60% |
| C=CCOc1cc2oc(-c3ccc(OC)cc3)cc(=O)c2c(OC)c1C=O | – | – | – | – | – | – | – | – | – | – | – | – | – | – | – | – | – | – | – | – | inhibition of growth at 10 µM [5]: 66% |
| COc1ccc(/C=C/c2oc3c(OC)c4occc4c(OC)c3c(=O)c2CN2CCOCC2)cc1 | – | – | – | – | – | – | – | – | – | – | – | – | 61 | – | – | – | 66 | – | 87 | – | inhibition of growth at 10 µM (SK-MEL-5): 84% |
| COc1c2c(c(Br)c3occc13)O/C(=C\c1ccccc1)C2=O | 65 | 77 | 66 | 86 | 60 | 64 | 74 | 93 | 62 | – | 88 | 84 | 94 | 79 | 73 | 65 | 85 | 87 | 79 | 79 | inhibition of growth at 10 µM [13]: 60%; inhibition of growth at 10 µM [12]: 75%; inhibition of growth at 10 µM (NCI-H460): 83%; inhibition of growth at 10 µM (NCI-H23): 78%; inhibition of growth at 10 µM [10]: 93%; inhibition of growth at 10 µM (TK-10): 61%; inhibition of growth at 10 µM (SK-MEL-5): 67%; inhibition of growth at 10 µM [4]: 70%; inhibition of growth at 10 µM (HT-29): 72%; inhibition of growth at 10 µM [14]: 66% |
| COc1ccc(/C=C/c2cc(=O)c3c(OC)c4ccoc4c(Br)c3o2)cc1 | – | – | – | – | – | – | – | – | 62 | – | – | – | – | – | – | – | – | – | – | – | – |
